ChEMBL document CHEMBL4373686, “Methyl sulfonamide substituents improve the pharmacokinetic properties of bicyclic 2-pyridone based Chlamydia trachomatis inhibitors” (Medchemcomm, 2019)
In brackets after ≈: the same amount, converted by molar mass.

Tested on: not listed separately
Test: Volume of distribution at steady state in C3H/HeJ mouse at 1.2 mg/kg, iv measured upto 24 hrs
Details: in vivo

| Vdss [L/kg] | Compound |
| --- | --- |
| 27 | Nc1c(Cc2cccc3ccccc23)c(C2CC2)c2n(c1=O)C(n1cc(-c3ccccc3)nn1)CS2 (racemic) |

Tested on: not listed separately
Test: Cmax in C3H/HeJ mouse at 1.2 mg/kg, iv measured upto 24 hrs
Details: in vivo

| Cmax [nM] | Compound |
| --- | --- |
| 40 | Nc1c(Cc2cccc3ccccc23)c(C2CC2)c2n(c1=O)C(n1cc(-c3ccccc3)nn1)CS2 (racemic) |

Tested on: not listed separately
Test: Intrinsic clearance in mouse liver microsomes at 1 uM incubated for 5 to 60 mins in presence of NADPH by LC-MS/MS analysis
Format: ADME, Microsome
Details: not given
Procedure, shortened: (§1)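 Liver microsomes 0.5 mg/ml, compound 1 μM in 100 mM phosphate pH 7.4; started with 1 mM NADPH (final). Sampled 0–60 min, quenched in cold acetonitrile, parent remaining by LC-MS/MS; ln % remaining versus time fitted by linear regression.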

| CLH [µL/min/mg] | Compound |
| --- | --- |
| 135 | Nc1c(Cc2cccc3ccccc23)c(C2CC2)c2n(c1=O)C(n1cc(-c3ccccc3)nn1)CS2 (racemic) |

Tested on: not listed separately
Test: Solubility of compound in PBS at 0.2 to 0.5 mg after 48 hrs by LC-MS/MS based shake flask method
Format: physicochemical
Details: not given

| solubility thermodynamic at 48 h [µM] | Compound |
| --- | --- |
| 0.31 (≈ 0.152 µg/mL) | Nc1c(Cc2cccc3ccccc23)c(C2CC2)c2n(c1=O)C(n1cc(-c3ccccc3)nn1)CS2 (racemic) |

Tested on: not listed separately
Test: Efflux ratio of apparent permeability in human Caco2 cells at 1 uM after 15 to 60 mins by LC-MS/MS analysis
Format: ADME, cell-based
Details: caco-2, 1 µM
Procedure, shortened: (§2)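 Caco-2 monolayers (passage 94–105) used on day 21 on filter supports; 1 μM donor solution applied apical or basolateral, pH 7.4 both chambers, 37 °C, 500 rpm stirring. Receiver sampled at 15, 30, 60 min, donor at 60 min for mass balance; LC-MS/MS with warfarin internal standard.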

| Ratio | Compound |
| --- | --- |
| 0.6 | Nc1c(Cc2cccc3ccccc23)c(C2CC2)c2n(c1=O)C(n1cc(-c3ccccc3)nn1)CS2 (racemic) |

Tested on: not listed separately
Test: Half life in C3H/HeJ mouse at 1.2 mg/kg, iv measured upto 24 hrs
Details: in vivo

| t1/2 [h] | Compound |
| --- | --- |
| 3.7 | Nc1c(Cc2cccc3ccccc23)c(C2CC2)c2n(c1=O)C(n1cc(-c3ccccc3)nn1)CS2 (racemic) |

Tested on: not listed separately
Test: Clearance in C3H/HeJ mouse at 1.2 mg/kg, iv measured upto 24 hrs
Details: in vivo

| CL [L/h] | Compound |
| --- | --- |
| 0.51 | Nc1c(Cc2cccc3ccccc23)c(C2CC2)c2n(c1=O)C(n1cc(-c3ccccc3)nn1)CS2 (racemic) |

Tested on: not listed separately
Test: AUC (0 to infinity) C3H/HeJ mouse at 1.2 mg/kg, iv measured upto 24 hrs
Details: in vivo

| AUC(0-inf) [µM·h] | Compound |
| --- | --- |
| 0.1 | Nc1c(Cc2cccc3ccccc23)c(C2CC2)c2n(c1=O)C(n1cc(-c3ccccc3)nn1)CS2 (racemic) |

Tested on: Chlamydia trachomatis
Test: (§3) Antibacterial activity against Chlamydia trachomatis 434/Bu serovar L2/ATCC VR-902B in HeLa 229 cells infected with cell lysates from 48 hrs at 1 uM compound treated HeLa 229 cells with Chlamydia trachomatis infection assessed as inhibition of reinfection and measured after 48 hrs post re-infection by DAPI staining based arrayscan automated microscopic method relative to control
Format: functional, organism-based
Details: not given
Procedure, shortened: (§4)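 HeLa 229 cells infected with C. trachomatis L2 EBs at MOI 0.3–0.5; compound added in RPMI 1 h post infection; 44–48 h, then water lysis. 10-fold serial dilutions of lysate reinfect fresh HeLa; 44–46 h, methanol fixed, anti-Chlamydia/FITC antibody plus DAPI stain, IFUs counted by automated microscopy; % IFU versus DMSO control; three independent experiments, duplicates.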

| Compound | inhibition [%] |
| --- | --- |
| Nc1c(Cc2cccc3ccccc23)c(C2CC2)c2n(c1=O)C(n1cc(-c3ccccc3)nn1)CS2 (racemic) | 90 |

Tested on: not listed separately
Test: Intrinsic clearance in human liver microsomes at 1 uM incubated for 5 to 60 mins in presence of NADPH by LC-MS/MS analysis
Format: ADME, Microsome
Details: not given
Procedure, shortened: as §1

| CLH [µL/min/mg] | Compound |
| --- | --- |
| 187 | Nc1c(Cc2cccc3ccccc23)c(C2CC2)c2n(c1=O)C(n1cc(-c3ccccc3)nn1)CS2 (racemic) |

Tested on: Chlamydia trachomatis
Test: as §3, with “2.5” for “1”
Format: functional, organism-based
Details: not given
Procedure, shortened: as §4

| Compound | inhibition [%] |
| --- | --- |
| Nc1c(Cc2cccc3ccccc23)c(C2CC2)c2n(c1=O)C(n1cc(-c3ccccc3)nn1)CS2 (racemic) | 91 |

Tested on: not listed separately
Test: Apparent permeability from apical to basolateral side in human Caco2 cells at 1 uM after 15 to 60 mins by LC-MS/MS analysis
Format: ADME, cell-based
Details: caco-2, 1 µM
Procedure, shortened: as §2

| Papp [×10⁻⁶ cm/s] | Compound |
| --- | --- |
| 0.33 | Nc1c(Cc2cccc3ccccc23)c(C2CC2)c2n(c1=O)C(n1cc(-c3ccccc3)nn1)CS2 (racemic) |

Tested on: not listed separately
Test: Fraction unbound in CD-1 mouse plasma at 10 uM incubated for 4 hrs by LC-MS/MS-based equilibrium dialysis method
Format: ADME, cell-free
Details: not given
Procedure, shortened: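 Rapid equilibrium dialysis: 10% CD-1 mouse plasma in isotonic buffer spiked to 10 μM compound, 1% DMSO final, against phosphate buffer pH 7.4; 37 °C, 900 rpm, 4 h. Matrix-matched samples precipitated with methanol, LC-MS/MS; fu corrected for plasma dilution.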

| Fu [%] | Compound |
| --- | --- |
| < 0.1 | Nc1c(Cc2cccc3ccccc23)c(C2CC2)c2n(c1=O)C(n1cc(-c3ccccc3)nn1)CS2 (racemic) |
